Screening results (PubChem BioAssay)
CYP2C19 inh: blocks human cytochrome P450 2C19; inhibition, % at 5 µM; P33261; CYP2C19 Supersomes, luciferin-H EGE luminescence, 30 min; 96,000 compounds, 21% hits; AID 778;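 active = CYP2C19 inhibition above a set limit at 5 µM in the primary screen, cut at about 50% in these data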;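 also: plate controls were negative control wells for no effect and 2.5 mM tranylcypromine positive control for full effect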
Target sequence (P33261 whole entry, looked up): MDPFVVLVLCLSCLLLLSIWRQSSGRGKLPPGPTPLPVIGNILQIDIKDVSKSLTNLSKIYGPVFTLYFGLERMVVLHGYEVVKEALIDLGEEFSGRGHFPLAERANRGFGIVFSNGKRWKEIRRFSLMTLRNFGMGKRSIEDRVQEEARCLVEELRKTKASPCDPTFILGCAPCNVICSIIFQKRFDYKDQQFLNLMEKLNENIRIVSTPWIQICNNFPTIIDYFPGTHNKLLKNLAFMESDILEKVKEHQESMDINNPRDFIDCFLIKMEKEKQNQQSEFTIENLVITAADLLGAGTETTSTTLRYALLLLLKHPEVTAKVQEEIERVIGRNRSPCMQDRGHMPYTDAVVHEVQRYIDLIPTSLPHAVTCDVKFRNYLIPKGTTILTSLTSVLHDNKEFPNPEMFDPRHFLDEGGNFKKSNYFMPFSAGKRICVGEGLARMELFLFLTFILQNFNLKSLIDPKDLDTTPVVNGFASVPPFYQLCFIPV
HIV Rev-RRE inh: disrupts HIV-1 Rev binding to RRE RNA; Rev peptide-RRE RNA binding, FRET; inhibition, % at 8 µM; 97,000 compounds, 0.79% hits; AID 704;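 active = inhibition above the screen-wide mean plus 3 SD, cut at about 35% in these data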;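 also: 0% = median DMSO wells and 100% = median Neomycin B control wells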
Target sequence (P05866 whole entry, looked up): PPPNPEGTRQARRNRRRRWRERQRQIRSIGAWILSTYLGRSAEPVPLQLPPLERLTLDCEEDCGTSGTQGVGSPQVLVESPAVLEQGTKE
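Test system: labelled RRE RNA duplex and labelled Rev peptide. Times: 5 min compound–RNA preincubation, then 15 min with peptide, 25 °C. Doses: single-dose 8 µM. Measured by: FRET, excitation 480 nm, emission 540 nm donor and 671 nm acceptor. Measure: % inhibition of FRET ratio versus controls.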
CYP2C9 activ: increases human cytochrome P450 2C9 activity | recombinant CYP2C9, luciferin-H conversion, luminescence; hits give high values; factor 1 = untreated enzyme, 0 = blocked | activation factor at 5 µM | 96,000 compounds, 1.4% hits | AID 1024;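 active = activation factor of 2 or more for CYP2C9 at a 5 µM dose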;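 also: 0 = sulfaphenazole-blocked wells and 1 = vehicle-only wells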
Cav32 inh: inhibitors of human Cav3.2 T-type calcium channel; O95180; Cav3.2-expressing cells, Fluo-4 calcium fluorescence FDSS; hits give low values; B-score at 10 µM; 100,000 compounds, 4% hits; AID 449739;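 active = single-dose well whose peak fluorescence ratio is a statistical outlier from its plate by either plate-standardised score or position-corrected B-score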
CYP2C9 inh: inhibitors of human CYP2C9 | CYP2C9 Supersomes, luciferin-H conversion, luminescence | inhibition, % at 5 µM | P11712 | 96,000 compounds, 20% hits;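 active = blocking of liver enzyme CYP2C9 beyond about 50% at 5 µM, limit read from the data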
CYP2C19 activ: cytochrome P450 2C19 (human) activation; activation factor at 5 µM; recombinant CYP2C19, luciferin-H EGE luminescence; hits give high values; 0 = fully inhibited enzyme, 1 = untreated enzyme; AID 1025; 96,000 tested, under 10 active;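 active = activation factor of at least 2 at 5 µM in the primary screen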;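 also: 0 = wells with 2.5 mM tranylcypromine and 1 = vehicle-only wells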
Numbers without * were called inactive; x = no result shown; [ ] = remark or other dose. Hits are enriched below; roughly 27% of the tested compounds scored in any of these assays.

SMILES	CYP2C19 inh	HIV Rev-RRE inh	CYP2C9 activ	Cav32 inh	CYP2C9 inh	CYP2C19 activ
CCOc1ccc(C2C(C#N)=C(N)SC(N)=C2C#N)cc1OCC	58*	x	0.2	0.18	84*	0.4
COc1ccc(C(=O)Nc2sc3c(c2C(=O)NCc2ccco2)CCCC3)cc1OC	51*	5	0.1	-1.2	86*	0.5
CCOc1ccccc1C(=O)N1CCN(c2cccc(Cl)c2)CC1	67*	8	0.3	-0.78	70*	0.3
COc1ccc(OC)c(NC(=O)CSc2ncnc3c2cnn3-c2ccccc2Cl)c1	x	4	x	-1.9	x	x
COc1ccc(N=C2NC(=O)S/C2=C\c2ccc(N(C)C)cc2)cc1	15	117*[fluorescence artefact?]	0.1	-0.39	94*	0.8
O=C(NCC(F)(F)F)Nc1cccnc1	x	1	x	1.5	x	x
COc1cc(CNCc2cccs2)ccc1OCC(=O)NC(C)(C)C	27	-3	0.8	0.21	15	0.7
Cc1ccccc1C(=O)NCc1nnc(SCC(=O)N2c3ccccc3Sc3ccccc32)n1C	23	12	1	-3.7	-3	0.8
O=C(Nc1nccs1)c1ccc(S(=O)(=O)NCC2CCCCC2)cc1	8	15	0.9	-1.4	10	0.9
CCOC(=O)C1=C(CSc2nc(C)cc(C)c2C#N)OC(N)=C(C#N)C1c1cccs1 (stereo unspecified)	86*	18	0.6	0.18	42	0.1
COCC(=O)Oc1c(S(=O)(=O)c2ccc(C)cc2)c(C)nn1-c1ccccc1	-4	11	0.2	-0.58	81*	1
COc1ccccc1NC(=O)CN1C(=O)C(C)Oc2ccccc21 (stereo unspecified)	85*	1	0.4	-0.011	61*	0.2
Cc1ccc(S(=O)(=O)N2CCN(C(=O)N3CCOCC3)C2C(C)C)cc1 (stereo unspecified)	2	1	1	-0.42	3	1
CC1CCCC(NC(=O)C2CCCN2S(=O)(=O)c2cccc3nsnc23)C1C (stereo unspecified)	87*	10	0.4	0.34	57*	0.1
CCOC(=O)c1c(Nc2ccccc2)sc(/C=C2\C=Nc3ccccc32)c1O	32	11	0.3	-0.71	73*	0.7
COc1cc(OC)cc(C(=O)NC2CC3CCC(C2)N3Cc2ccco2)c1 (stereo unspecified)	0	0	1	1.3	1	1
CC(C)C(=O)NC(c1ccco1)c1ccc2cccnc2c1O (stereo unspecified)	-2	4	0.9	0.33	8	1
O=C(C1CCCN(S(=O)(=O)c2cccc3nsnc23)C1)N1CC=C(c2ccccc2)CC1 (stereo unspecified)	64*	2	0.3	-1.9	69*	0.4
CCOC(=O)c1nc(C)n(-c2ccc(Cl)cc2)n1	22	2	0.9	0.92	5	0.8
Cc1csc(NC(=O)CSc2nnc(C)n2Cc2ccco2)n1	2	6	0.9	0.57	14	1
O=[N+]([O-])c1ccc(C(=Nc2cccc3ccccc23)N2CCOCC2)cc1	38	1	0.6	x	39	0.6
Cc1occc1-c1nnc(SCC(=O)c2ccc(Cl)cc2)n1CC1CCCO1 (stereo unspecified)	10	-2	0.8	0.22	16	0.9
COc1ccc(CNc2n[nH]c(NCc3ccc(OC)c(OC)c3)n2)cc1OC	-3	1	1	-0.43	-1	1
COC(=O)c1ccccc1NC(=O)c1cc(-c2cccs2)on1	-2	7	2*	0.44	-103	1
CCOc1ccc(NC(C)c2cc(Cl)ccc2O)cc1 (stereo unspecified)	62*	-4	0.2	-1.6	79*	0.4
SMILES	CYP2C19 inh	HIV Rev-RRE inh	CYP2C9 activ	Cav32 inh	CYP2C9 inh	CYP2C19 activ
COc1ccc(-c2nc3nc(C)cc(C)n3n2)cc1	4	3	1	-0.33	-2	1
COc1ccc(S(=O)(=O)Nc2ccc3c(c2)OCO3)cc1C	99*	1	0.6	-1.9	36	0
CC(C)OC(=O)c1nnc(Cc2ccc(F)cc2)o1	89*	x	1	0.68	2	0.1
Cc1ccc(C(=O)CCCn2nnc(-c3cccnc3)n2)cc1C	80*	5	0.4	-0.43	55*	0.2
COc1ccc(Cn2nnnc2C(c2cccs2)N2CCN(c3ccc([N+](=O)[O-])cc3)CC2)cc1 (stereo unspecified)	63*	5	0.3	-1.6	73*	0.4
Cc1ccccc1OCc1nnc2c3cnn(C)c3ncn12	41	x	1	0.24	1	0.6
Cc1cccc(NC(=S)NNC(=O)c2sccc2C)c1	73*	3	0.1	0.095	88*	0.3
Cc1ccc(C)c2[nH]c(=O)c(CN(CCN3CCCC3)C(=O)Nc3cccc(Cl)c3)cc12	20	15	0.9	-7.6*	12	0.8
O=C(c1ncc[nH]1)c1ccccc1C(=O)N1CCOCC1	11	4	0.9	-0.054	15	0.9
CC1(C)CC(c2csc(N)n2)CCO1 (stereo unspecified)	-8	0	0.8	0.58	16	1.1
Cc1sc(-n2c(C)cc(C=O)c2C)c(C(=O)O)c1C	-8	5	0.9	0.012	8	1.1
Cc1cccc(CS(=O)(=O)c2nnc([C@H](Cc3ccccc3)NC(=O)OC(C)(C)C)o2)c1	36	8	0.4	-0.027	56*	0.6
O=C(NCCCCc1ccccc1)C1CC(c2ccccc2[N+](=O)[O-])=NO1 (stereo unspecified)	51*	9	0.6	0.024	37	0.5
Cc1ccc(CN(C)CCc2ccccn2)cc1	44	7	0.8	0.54	15	0.6
Cc1cccc(Cn2ncc(Cl)c(Cl)c2=O)c1	10	9	1.1	1.4	-7	0.9
CCOC(=O)C1CCN(C(=O)Cn2cc3c(n2)CCC(C)C3)CC1 (stereo unspecified)	39	x	1	0.19	0	0.6
O=C(N/N=C/c1c[nH]c2ccccc12)c1ccn(Cc2ccc(Cl)cc2Cl)n1	57*	7	0.3	x	70*	0.4
Cc1ccc(NCc2nnc(SCC(=O)c3ccccc3)o2)c(C)c1	-3	11	1	0.41	0	1
CCOc1ccc(N(Cc2cc3ccc(C)cc3[nH]c2=O)S(C)(=O)=O)cc1	11	6	1	-0.65	4	0.9
Cc1ccccc1Nc1nc(N)nc(CN(C)c2ccccc2)n1	32	x	0.6	-0.97	37	0.7
CC(N=C1NS(=O)(=O)c2ccccc21)C(=O)NCc1ccc2c(c1)OCO2 (stereo unspecified)	58*	4	0.1	-0.25	86*	0.4
